Test results reported in ChEMBL document CHEMBL1157624, “Targeting Alzheimer's disease: Novel indanone hybrids bearing a pharmacophoric fragment of AP2238” (Bioorg Med Chem, 2010).

Tests used:
[1] = biological target: T1, Acetylcholinesterase (Homo sapiens, UniProt P22303); assay: Inhibition of human recombinant AChE preincubated for 20 mins before substrate addition by Ellman's method
[2] = biological target: Cholinesterase (Homo sapiens, UniProt P06276); assay: Inhibition of human BuChE preincubated for 20 mins before substrate addition by Ellman's method
Sequence of Cholinesterase (P06276 whole entry): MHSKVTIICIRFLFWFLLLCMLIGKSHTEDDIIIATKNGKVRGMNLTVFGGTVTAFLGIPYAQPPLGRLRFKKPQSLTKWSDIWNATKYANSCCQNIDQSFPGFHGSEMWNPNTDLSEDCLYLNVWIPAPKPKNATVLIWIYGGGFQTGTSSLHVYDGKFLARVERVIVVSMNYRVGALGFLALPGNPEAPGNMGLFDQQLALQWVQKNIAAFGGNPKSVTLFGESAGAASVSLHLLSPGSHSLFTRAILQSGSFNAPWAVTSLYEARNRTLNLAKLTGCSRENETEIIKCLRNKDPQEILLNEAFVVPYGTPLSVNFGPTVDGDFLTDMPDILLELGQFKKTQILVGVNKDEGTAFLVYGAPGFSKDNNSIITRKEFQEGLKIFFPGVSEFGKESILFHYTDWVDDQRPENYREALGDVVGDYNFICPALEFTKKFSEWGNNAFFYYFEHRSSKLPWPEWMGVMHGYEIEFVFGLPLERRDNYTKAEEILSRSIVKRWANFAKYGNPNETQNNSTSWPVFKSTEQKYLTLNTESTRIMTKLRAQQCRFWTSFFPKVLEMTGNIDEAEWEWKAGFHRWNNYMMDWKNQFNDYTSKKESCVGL
Summary of the method: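 Ellman assay using BuChE from human serum at 0.02 unit/mL in 0.1 M potassium phosphate pH 8.0 with 340 µM DTNB. Compound and enzyme preincubated 20 min at 37 °C, then 550 µM butyrylthiocholine iodide added. Blank lacks enzyme. Five concentrations chosen to give 20–80% inhibition, each in triplicate. IC50 read graphically from log concentration vs % inhibition. Mean of two independent measurements.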

[3] = species on record: Homo sapiens; assay: Selectivity ratio of IC50 for human BuChE to human recombinant AChE
Summary of the method: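 Ellman assay in 0.1 M potassium phosphate pH 8.0 with 340 µM DTNB, enzyme at 0.02 unit/mL: human recombinant AChE with 550 µM acetylthiocholine, serum-derived human BuChE with 550 µM butyrylthiocholine. Compounds preincubated with enzyme 20 min at 37 °C. IC50 from five-point curves run in triplicate, mean of two experiments. Ratio = IC50 BuChE / IC50 AChE.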

[4] = biological target: T1, Acetylcholinesterase; assay: Inhibition of human recombinant AChE-mediated hydrolysis of acetylcholine by Lineweaver-Burke plot analysis
Summary of the method: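 Steady-state kinetics on human recombinant AChE with acetylthiocholine as substrate at low concentrations (0.60–0.06 mM) and inhibitor at increasing concentrations (range 0–50 nM). Initial velocities were plotted as 1/v versus 1/[ATCh]. Plots were fitted by weighted least squares, taking the variance of v as a constant percentage of v, to estimate the competitive inhibition constant Ki.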

[5] = biological target: T1, Acetylcholinesterase; assay: Inhibition of human recombinant AChE-induced amyloid beta (1-40) aggregation at 100 uM by thioflavin T fluorescence assay
Summary of the method: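 Abeta40, lyophilised from HFIP and dissolved in DMSO, held at final 230 µM. Co-incubated with human recombinant AChE at final 2.30 µM (Abeta:AChE 100:1), with or without inhibitor at final 100 µM. Incubation 24 h at room temperature in 0.215 M sodium phosphate pH 8.0, run in duplicate. ThT read in glycine–NaOH pH 8.5 at ex 446/em 490 nm, subtracting ThT and AChE background. % inhibition = 100 − (IFi/IFo × 100).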

[6] = Inhibition of amyloid beta (1-42) self-aggregation at 10 uM after 24 hrs by thioflavin T-based fluorometric assay
Summary of the method: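 Abeta42 from stable 500 µM stock, incubated at final 50 µM in 10 mM phosphate buffer pH 8.0 with 10 mM NaCl, 30 °C for 24 h, with or without compound at 10 µM. Diluted into 50 mM glycine–NaOH pH 8.5 with 1.5 µM thioflavin T. Fluorescence read by 300 s scan at ex 446/em 490 nm, plateau values averaged after ThT background subtraction. % inhibition taken from ± inhibitor intensity ratio.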

T1 sequence (P22303 whole entry): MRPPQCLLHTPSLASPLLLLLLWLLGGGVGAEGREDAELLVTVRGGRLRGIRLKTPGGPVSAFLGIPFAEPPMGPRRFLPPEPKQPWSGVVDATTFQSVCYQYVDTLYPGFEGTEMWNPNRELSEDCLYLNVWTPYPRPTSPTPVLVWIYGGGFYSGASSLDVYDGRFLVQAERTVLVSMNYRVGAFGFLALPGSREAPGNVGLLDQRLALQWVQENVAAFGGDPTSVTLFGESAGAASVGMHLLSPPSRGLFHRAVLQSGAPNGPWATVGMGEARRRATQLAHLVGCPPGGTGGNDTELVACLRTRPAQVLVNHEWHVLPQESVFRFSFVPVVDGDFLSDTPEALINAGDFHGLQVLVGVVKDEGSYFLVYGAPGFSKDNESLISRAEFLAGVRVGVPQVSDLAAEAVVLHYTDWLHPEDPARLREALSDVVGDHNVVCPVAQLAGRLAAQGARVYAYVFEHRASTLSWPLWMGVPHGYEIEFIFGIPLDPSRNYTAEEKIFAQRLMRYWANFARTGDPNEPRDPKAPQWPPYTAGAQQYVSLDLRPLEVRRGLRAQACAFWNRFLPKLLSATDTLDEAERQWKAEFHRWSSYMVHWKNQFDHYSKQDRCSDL

Compound	IC50 [1]	IC50 [2]	Ratio IC50 [3]	Ki [4]	inhibition [5]	inhibition [6]
CCN(CC)CCCOc1ccc2c(c1)C/C(=C\c1ccc(CN(C)Cc3ccccc3)cc1)C2=O	1.61 µM	11.4 µM	7.08			
CN(Cc1ccccc1)Cc1ccc(/C=C2\CCc3cc(OCCCCCN4CCCCC4)ccc3C2=O)cc1	0.052 µM	5.01 µM	96.3	0.0611 µM	48.3%	26.9%
CCN(CC)CCCCCOc1ccc2c(c1)C(=O)/C(=C/c1ccc(CN(C)Cc3ccccc3)cc1)C2	0.19 µM	2.7 µM	14.2		29.7%	27.7%
COc1cc2c(cc1OC)C(=O)/C(=C/c1ccc(CN(C)Cc3ccccc3)cc1)CC2	0.18 µM	72.8 µM	404			
CN(Cc1ccccc1)Cc1ccc(/C=C2\Cc3ccc(OCCCCN4CCCCC4)cc3C2=O)cc1	0.18 µM	10 µM	55.5			
COc1cc2c(cc1OC)C(=O)/C(=C/c1ccc(CN(C)Cc3ccccc3)cc1)C2	1.14 µM	144 µM	126			
COc1ccc2c(c1)CC/C(=C\c1ccc(CN(C)Cc3ccccc3)cc1)C2=O	0.11 µM	90.3 µM	820			
COc1cc2c(cc1OC)C(=O)C(CC1CCN(Cc3ccccc3)CC1)C2 (stereo not given)						< 5%
COc1ccc2c(c1)C(=O)/C(=C/c1ccc(CN(C)Cc3ccccc3)cc1)CC2	5.38 µM	135 µM	25.1			
CCN(CC)CCCCOc1ccc2c(c1)C/C(=C\c1ccc(CN(C)Cc3ccccc3)cc1)C2=O	3.95 µM	22.9 µM	5.8			
CCN(CC)CCOc1ccc2c(c1)C(=O)/C(=C/c1ccc(CN(C)Cc3ccccc3)cc1)C2	1.53 µM	11.9 µM	7.77			
CCN(CC)CCOc1ccc2c(c1)C/C(=C\c1ccc(CN(C)Cc3ccccc3)cc1)C2=O	2.9 µM	22.5 µM	7.76			
CN(Cc1ccccc1)Cc1ccc(/C=C2\Cc3ccccc3C2=O)cc1	11.7 µM	29.9 µM	2.55			
CN(Cc1ccccc1)Cc1ccc(/C=C2\Cc3ccc(OCCCCN4CCOCC4)cc3C2=O)cc1	0.89 µM	99.8 µM	112			
CCN(Cc1ccccc1)Cc1ccc(/C=C2\Cc3ccc(OC)cc3C2=O)cc1	4.93 µM	98.1 µM	19.9			
COc1ccc2c(c1)C(=O)/C(=C/c1ccc(CN(C)Cc3ccccc3)cc1)C2	0.63 µM	7.93 µM	12.6		< 5%	< 5%
COc1ccc2c(c1)C/C(=C\c1ccc(CN(C)Cc3ccccc3)cc1)C2=O	28.7 µM	21.1 µM	0.73			
COc1cc2cc(-c3ccc(CN(C)Cc4ccccc4)cc3)c(=O)oc2cc1OC			1110			< 5%
CN(Cc1ccccc1)Cc1ccc(/C=C2\Cc3ccc(OCCCCCN4CCCCC4)cc3C2=O)cc1	0.2 µM	7.7 µM	38.5		46.8%	27.9%
CCN(CC)CCCCCOc1ccc2c(c1)CC/C(=C\c1ccc(CN(C)Cc3ccccc3)cc1)C2=O	0.056 µM	8.05 µM	144		42.9%	26.4%
CCN(CC)CCCCCCCOc1ccc2c(c1)C(=O)/C(=C/c1ccc(CN(C)Cc3ccccc3)cc1)C2	0.51 µM	33 µM	64.7			
CCN(CC)CCCCOc1ccc2c(c1)C(=O)/C(=C/c1ccc(CN(C)Cc3ccccc3)cc1)C2	0.89 µM	3.52 µM	3.95			
CCN(CC)CCCCCCOc1ccc2c(c1)C(=O)/C(=C/c1ccc(CN(C)Cc3ccccc3)cc1)C2	0.38 µM	20.5 µM	53.9			
CCN(CC)CCCOc1ccc2c(c1)C(=O)/C(=C/c1ccc(CN(C)Cc3ccccc3)cc1)C2	1.32 µM	11.9 µM	9.01			
